# How the values were obtained:
# [1] = Inhibition of bovine brain FPTase; set-up: species or system Bos taurus
# [2] = test system: PC-3; test: Growth inhibition of human PC3 cells incubated for 48 hrs by resazurin dye reduction based fluorimetric assay; format: functional; conditions: PC-3, 48 h
# In short: (§1)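 Cells seeded at 5 × 10^3 per well in full growth medium, adhered overnight, then medium replaced with fresh medium containing serial compound concentrations or DMSO control; 48 h at 37 °C. Resazurin added, 3 h at 37 °C; fluorescence ex 560/em 590 nm, time-zero reading subtracted. GI50 by nonlinear sigmoidal dose-response fit; landomycin A positive control; four replicates.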
# [3] = test system: NCI-H460; test: Growth inhibition of human NCI-H460 cells incubated for 48 hrs by resazurin dye reduction based fluorimetric assay; format: functional; conditions: NCI-H460, 48 h; in short: as §1
# [4] = molecular target: Nitric oxide synthase, inducible (Homo sapiens, UniProt P35228); test: Inhibition of iNOS
# Sequence of Nitric oxide synthase, inducible (P35228 whole entry): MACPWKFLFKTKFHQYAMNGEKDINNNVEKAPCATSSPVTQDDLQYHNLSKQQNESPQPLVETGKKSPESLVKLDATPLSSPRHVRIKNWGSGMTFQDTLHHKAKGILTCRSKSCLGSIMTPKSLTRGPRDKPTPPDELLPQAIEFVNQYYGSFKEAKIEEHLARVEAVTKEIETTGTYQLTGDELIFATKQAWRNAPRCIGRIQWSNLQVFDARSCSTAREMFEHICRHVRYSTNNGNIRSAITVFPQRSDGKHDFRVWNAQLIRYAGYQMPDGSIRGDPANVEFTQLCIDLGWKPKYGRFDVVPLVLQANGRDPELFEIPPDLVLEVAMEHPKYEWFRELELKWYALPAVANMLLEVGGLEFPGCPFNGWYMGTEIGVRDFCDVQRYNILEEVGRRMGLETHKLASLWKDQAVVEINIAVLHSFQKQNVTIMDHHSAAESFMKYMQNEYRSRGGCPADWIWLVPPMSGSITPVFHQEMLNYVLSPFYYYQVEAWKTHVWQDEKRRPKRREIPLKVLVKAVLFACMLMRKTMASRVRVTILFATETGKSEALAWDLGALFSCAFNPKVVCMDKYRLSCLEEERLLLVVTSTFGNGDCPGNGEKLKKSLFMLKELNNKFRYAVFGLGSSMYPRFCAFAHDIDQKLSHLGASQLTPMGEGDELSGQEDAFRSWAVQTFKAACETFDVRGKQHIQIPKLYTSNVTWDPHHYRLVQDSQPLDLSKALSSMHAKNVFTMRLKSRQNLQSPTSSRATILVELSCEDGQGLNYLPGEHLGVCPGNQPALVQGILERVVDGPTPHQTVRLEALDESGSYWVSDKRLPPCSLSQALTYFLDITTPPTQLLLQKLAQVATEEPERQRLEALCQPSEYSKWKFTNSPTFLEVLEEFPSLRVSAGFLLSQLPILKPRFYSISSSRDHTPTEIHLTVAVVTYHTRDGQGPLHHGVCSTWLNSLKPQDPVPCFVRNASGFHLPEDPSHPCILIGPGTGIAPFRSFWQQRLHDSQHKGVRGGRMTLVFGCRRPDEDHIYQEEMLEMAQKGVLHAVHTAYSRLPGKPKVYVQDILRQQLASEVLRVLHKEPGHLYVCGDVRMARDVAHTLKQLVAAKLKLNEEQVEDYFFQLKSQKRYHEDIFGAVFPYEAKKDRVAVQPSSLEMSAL
Structure (SMILES),IC50 [1],GI50 [2],GI50 [3],IC50 [4]
C[C@@H]1O[C@@H](O[C@H]2CC[C@H](O[C@@]3(C)CC(=O)[C@]4(O)C5=C(C=C[C@]4(O)C3)C(=O)c3c(ccc([C@H]4C[C@@H](O)[C@H](O[C@H]6CCC(=O)[C@H](C)O6)[C@@H](C)O4)c3O)C5=O)O[C@H]2C)C=CC1=O [SAQUAYAMYCINS F],2 µM,,,
C[C@@H]1O[C@H]2O[C@@H]3[C@@H](C)O[C@@H](c4ccc5c(c4O)C(=O)C4=C(C5=O)[C@@]5(O)C(=O)C[C@](C)(O[C@H]6CC[C@H](O[C@H]7CC[C@H](O)[C@H](C)O7)[C@H](C)O6)C[C@@]5(O)C=C4)C[C@H]3O[C@H]2CC1=O [SAQUAYAMYCIN J],,0.179 µM,5.69 µM,
C[C@@H]1O[C@@H](O[C@H]2CC[C@H](O[C@@]3(C)CC(=O)[C@]4(O)C5=C(C=C[C@]4(O)C3)C(=O)c3c(ccc([C@H]4C[C@@H](O)[C@H](O[C@@H]6O[C@@H](C)C(=O)C=C6N)[C@@H](C)O4)c3O)C5=O)O[C@H]2C)C=CC1=O (relative stereo) [SAQUAYAMYCIN I],,0.915 µM,7.94 µM,
C[C@@H]1O[C@@H](O[C@H]2CC[C@H](O[C@@]3(C)CC(=O)[C@]4(O)C5=C(C=C[C@]4(O)C3)C(=O)c3c(ccc([C@H]4C[C@@H](O)[C@H](O)[C@@H](C)O4)c3O)C5=O)O[C@H]2C)C=CC1=O (relative stereo) [SAQUAYAMYCIN G],,0.553 µM,6.72 µM,
C[C@@H]1O[C@@H](O[C@H]2[C@H](O)C[C@H](c3ccc4c(c3O)C(=O)C3=C(C4=O)[C@@]4(O)C(=O)C[C@](C)(O[C@H]5CC[C@H](O[C@H]6C=CC(=O)[C@H](C)O6)[C@H](C)O5)C[C@@]4(O)C=C3)O[C@@H]2C)C=CC1=O [SAQUAYAMYCINS A],,0.106 µM,6.2 µM,
C[C@@H]1O[C@@H](O[C@H]2CC[C@H](O[C@@]3(C)CC(=O)[C@]4(O)C5=C(C=C[C@]4(O)C3)C(=O)c3c(ccc([C@H]4C[C@H]6O[C@H]7CC(=O)[C@H](C)O[C@H]7O[C@@H]6[C@@H](C)O4)c3O)C5=O)O[C@H]2C)C(N)=CC1=O [SAQUAYAMYCIN H],,0.79 µM,3.3 µM,
C[C@@H]1O[C@@H](O[C@H]2[C@H](O)C[C@H](c3ccc4c(c3O)C(=O)C3=C(C4=O)[C@@]4(O)C(=O)C[C@](C)(O)C[C@@]4(O)C=C3)O[C@@H]2C)C=CC1=O [SAQUAYAMYCINS A1],,,,101 µM
Cc1cc(O)c2c(c1)C[C@@H](O)C1=C2C(=O)c2c(O)ccc(O[C@H]3C[C@@H](O)[C@H](O[C@H]4C[C@@H](O[C@H]5CC[C@H](O[C@H]6C[C@@H](O)[C@H](O[C@H]7C[C@@H](O[C@H]8CC[C@H](O)[C@H](C)O8)[C@H](O)[C@@H](C)O7)[C@@H](C)O6)[C@H](C)O5)[C@H](O)[C@@H](C)O4)[C@@H](C)O3)c2C1=O [LANDOMYCIN A],,0.55 µM,4.11 µM,
C[C@@H]1O[C@@H](O[C@H]2CC[C@H](O[C@@]3(C)CC(=O)[C@]4(O)C5=C(C=C[C@]4(O)C3)C(=O)c3c(ccc([C@H]4C[C@H]6O[C@H]7CC(=O)[C@H](C)O[C@H]7O[C@@H]6[C@@H](C)O4)c3O)C5=O)O[C@H]2C)C=CC1=O [SAQUAYAMYCIN B],,0.0745 µM,3.93 µM,
C[C@@H]1O[C@@H](O[C@H]2[C@H](O)C[C@H](c3ccc4c(c3O)C(=O)C3=C(C4=O)[C@@]4(O)C(=O)C[C@](C)(O[C@H]5CC[C@H](O[C@H]6CCC(=O)[C@H](C)O6)[C@H](C)O5)C[C@@]4(O)C=C3)O[C@@H]2C)C=CC1=O [SAQUAYAMYCINS E],1.8 µM,,,
C[C@@H]1O[C@@H](O[C@H]2CC[C@H](O[C@H]3[C@H](O)C[C@H](c4ccc5c(c4O)C(=O)C4=C(C5=O)[C@@]5(O)C(=O)C[C@](C)(O)C[C@@]5(O)C=C4)O[C@@H]3C)O[C@H]2C)C=CC1=O,,,,43.5 µM
C[C@@H]1O[C@H]2O[C@@H]3[C@@H](C)O[C@@H](c4ccc5c(c4O)C(=O)C4=C(C5=O)[C@@]5(O)C(=O)C[C@](C)(O)C[C@@]5(O)C=C4)C[C@H]3O[C@H]2CC1=O [SAQUAYAMYCIN B1],,1.76 µM,13.2 µM,
C[C@@H]1O[C@@H](O[C@H]2CC[C@H](O[C@@]3(C)CC(=O)[C@]4(O)C5=C(C=C[C@]4(O)C3)C(=O)c3c(ccc([C@H]4C[C@@H](O)[C@H](O[C@H]6CC[C@H](O)[C@H](C)O6)[C@@H](C)O4)c3O)C5=O)O[C@H]2C)C=CC1=O [SAQUAYAMYCIN K],,0.148 µM,7.28 µM,

# Reference: ChEMBL document CHEMBL2069249, “Saquayamycins G-K, cytotoxic angucyclines from Streptomyces sp. Including two analogues bearing the aminosugar rednose” (J Nat Prod, 2012)
